A selection: hits, their analogues and other compounds. The true share with any hit is near 1.9%.
MC4R antagonist: MC4R antagonists of cAMP signaling, primary screen, cell-based, TR-FRET, antagonist arm of biased-ligand search. Melanocortin receptor 4 (Homo sapiens), P32245. MC4R-expressing cells, MTII-stimulated cAMP, LANCE TR-FRET. inhibition, % at 6.5 µM. hit rate 0.48% among 360,000. AID 540295, 2011;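 active means inhibition above its plate's cutoff, the mean of tested wells on that plate plus 3 SD, cut at about 29% in these data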;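 further: 0% = Melanotan II alone and 100% = Melanotan II plus saturating MCL0020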
Target sequence (P32245 whole entry, looked up): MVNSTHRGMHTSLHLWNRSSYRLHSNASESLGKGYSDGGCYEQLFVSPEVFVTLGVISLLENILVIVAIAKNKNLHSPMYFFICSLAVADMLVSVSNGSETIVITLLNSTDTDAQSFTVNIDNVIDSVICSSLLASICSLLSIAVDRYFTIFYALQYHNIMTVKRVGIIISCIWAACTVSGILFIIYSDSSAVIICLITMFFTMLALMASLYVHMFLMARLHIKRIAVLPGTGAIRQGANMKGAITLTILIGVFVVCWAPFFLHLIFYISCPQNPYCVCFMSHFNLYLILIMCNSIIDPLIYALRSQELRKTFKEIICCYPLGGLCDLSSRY
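Assay system: U2OS cells stably expressing human melanocortin 4 receptor (MC4R) / Dosing: 6.5 µM / Timing: compound 30 min, challenge 1 h, detection 1 h / Measured by: Eu-cAMP/anti-cAMP TR-FRET, emission 671 nm / Replicates: singlicate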
NTR1 agonist: agonists of human NTR1, primary screen, imaging, U2OS cells, beta-arrestin-GFP, high content | NTR1-U2OS beta-arrestin-GFP spot imaging, agonist mode | Neurotensin receptor type 1 (Homo sapiens), P30989 | activation, % at 20 µM | hit rate 0.17% among 330,000;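 active means activation at or above 40% of the spot to cytoplasm intensity ratio, with at least 20 cells analyzed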;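 further: 0% = DMSO without peptide and 100% = 100 nM NTR1 peptide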
MC4R barr agon: MC4R agonists recruiting beta-arrestin, primary screen, cell-based, luminescence, agonist arm of biased-ligand search; U2OS MC4R beta-arrestin complementation; percent of melanotan II response, DMSO zero; activation, % at 8.9 µM; hit rate 0.98% among 360,000;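 active means activation above a per-plate cutoff, the mean activation of sample wells on that plate plus 3 SD, cut at about 8% in these data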
TLR4-MyD88 BLA: inhibitors of TLR4-MyD88 association in cells, primary screen, cell-based, HeLa CL3-4, BLA complementation, FRET ratio | Toll-like receptor 4 (Homo sapiens) + Myeloid differentiation primary response protein … | HeLa CL3-4 TLR4/MyD88 BLA complementation | inhibition, % at 8.4 µM | hit rate 0.18% among 200,000; in the data active means inhibition above about 25%;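 further: 0% = vehicle and 100% = reference inhibitor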
TLR9-MyD88 inh: inhibitors of TLR9-MyD88 association in cells, primary screen, cell-based, CHO, BLA complementation, fluorescence | Toll-like receptor 9 (Homo sapiens) + Myeloid differentiation primary response protein … | CCF4 FRET ratio | inhibition, % at 4.98 µM | hit rate 0.21% among 340,000 | AID 504734, 2011;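 active means inhibition above the mean over all tested compounds plus 3 SD, cut at about 21% in these data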;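 further: 0% = DMSO only wells and 100% = clavulanate BLA inhibitor control wells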
NOD2 RIPK2 PPI: NOD2-RIPK2 binding disruptors in cells, primary screen, fluorescence, CHO cells, BLA complementation | Receptor-interacting serine/threonine-protein kinase 2 (Homo sapiens), O43353 | CCF4 ratio | inhibition, % at 4.98 µM | hit rate 0.38% among 360,000; in the data active means inhibition above about 21%;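 further: 0% = vehicle only and 100% = reference blocker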
Active calls of the source: *; . = not tested or not shown.

SMILES	MC4R antagonist	NTR1 agonist	MC4R barr agon	TLR4-MyD88 BLA	TLR9-MyD88 inh	NOD2 RIPK2 PPI
COC(=O)c1ccc(-c2noc(CN(C)CCC3CCCCO3)n2)cc1 (stereo not drawn)	2	0	-1	2	3	-1
O=C(Nc1cccc(-c2nc3cccnc3s2)c1)c1ccc(Cl)nc1	3	3	8.6*	.	-2	-5
COc1cc(NC(=O)Cn2nc(Cc3cccnc3)c3ccccc3c2=O)cc(OC)c1OC	8	3	-1	9	-1	-12
c1ccc(Cn2c(-c3ccccc3)nc3nc4ccccc4nc32)cc1	0	2	9.3*	0	-5	-2
COC(=O)C1(C(=O)OC)c2ccccc2N(S(=O)(=O)c2ccc(C)cc2)C1CC(C)=O (stereo not drawn)	.	.	.	.	.	-3
CCCCNc1c(-c2ccc(SC(C)CC)c(OC)c2)nc2ccc(C)cn12 (stereo not drawn)	28	23	-1	.	-10	-4
CC(C)(C)c1ccc(OCc2cnc(Cl)s2)cc1	27	6	9.3*	9	2	-2
O=[N+]([O-])c1ccc(S(=O)(=O)Nc2ccc(S(=O)(=O)N3CCCC3)cc2)cc1	4	1	-1	.	-3	-1
O=S(=O)(Nc1ccc(N=Nc2ccccc2)cc1)c1ccccc1	0	3	8.3*	9	-5	0
O=C(Nc1ccc(Cl)cc1Cl)c1cccc(N2C(=O)C=CC2=O)c1	57*	4	-1	.	3	6
Cc1cc(C(=O)N/N=C/c2cc(Br)ccc2OC(=O)c2ccccc2Cl)n[nH]1	10	0	-3	2	1	1
O=C(Cn1cc(C(F)(F)F)ccc1=O)N/N=C/c1ccc(O)cc1	21	1	1	.	-19	-7
O=C(CSc1ccc(Cl)cc1)Nc1ccc(C2SCCS2)cc1	5	1	9.6*	.	-4	-3
O=[N+]([O-])c1ccc(S(=O)(=O)c2cccc(C(F)(F)F)c2)nc1	12	12	-3	.	17	79*
CCN(CC(=O)NCCCn1ccnc1)S(=O)(=O)c1ccc(C)cc1	15	1	0	.	-6	0
COc1ccc(C2Nc3ccccc3C(=O)N2c2ccccc2)cc1CSc1ccccn1 (stereo not drawn)	18	2	-1	-5	-7	-9
CCOC(=O)c1[nH]c(C)c(C(=O)OCC(=O)N2CCc3ccccc32)c1C	-6	5	8.5*	6	2	1
COc1cc(NC(=O)c2cc(-c3cccnc3)nc3ccc(Br)cc23)cc(OC)c1	3	6	8.2*	12	2	-18
O=C(OCC(=O)N1CCc2ccccc2C1)c1cccs1	0	1	0	8	1	-4
NS(=O)(=O)c1ccc(NC(=O)c2ccc(-c3ccccc3)cc2)cc1	8	.	-3	-5	.	4
CCc1cc2c(-c3ccccc3)cc(=O)oc2cc1OCC(C)=O	21	8	3	.	5	5
O=C1c2cccc([N+](=O)[O-])c2C(=O)N1c1cccnc1	19	-1	0	6	2	-15
CCCc1cc(=O)[nH]c(SCC(=O)c2c(N)n(C3CC3)c(=O)[nH]c2=O)n1	-2	2	-1	.	-9	-10
CCCNC(=O)c1cc(C2CCCCN2C(=O)c2ccc3c(c2)CCO3)on1 (stereo not drawn)	14	.	-2	.	.	-10
NC(=S)N=Nc1c(O)n(Cc2ccccc2)c2ccccc12	-9	8	5	-15	2	-8
SMILES	MC4R antagonist	NTR1 agonist	MC4R barr agon	TLR4-MyD88 BLA	TLR9-MyD88 inh	NOD2 RIPK2 PPI
CN1CCc2nc3sc(C(=O)C45CC6CC(CC(C6)C4)C5)c(N)c3cc2C1	0	2	12*	7	1	12
CC(=O)C1=C(C)NC(SCC(=O)c2cc(Cl)ccc2Cl)=C(C#N)C1c1ccco1 (stereo not drawn)	-10	8	-1	-1	1	21*
COc1ccc(NC(=O)c2cccc3ccccc23)cc1	-6	3	-2	.	7	-8
COc1ccc(/C=N/NC(=O)CCCOc2ccc(Cl)cc2Cl)cc1[N+](=O)[O-]	0	11	-1	-5	-8	-12
COC(=O)C1=C(C)N(Cc2ccccc2)C(=NCCc2c[nH]c3ccccc23)N[C@H]1c1cccc(F)c1	1	10	8.2*	.	-6	4
C=C(C)COc1ccc(-c2[nH]ncc2-c2ccccc2OC)c(O)c1	2	6	9.2*	10	12	11
Cc1ccccc1C(=O)Nc1nc(SCc2ccc(Cl)cc2)n[nH]1	-9	6	8.7*	.	-6	-12
CCOc1ccc(Cn2nnc(C(=O)Nc3cc(OC)cc(OC)c3)c2N)cc1	6	-2	8	3	-1	-6
O=C(Nc1ccccc1C(=O)Nc1ccncc1)c1cccc([N+](=O)[O-])c1	6	3	-3	.	-4	2
Cc1ccc(OCC(=O)N/N=C/c2cn[nH]c2-c2ccc(Cl)c(Cl)c2)cc1	15	14	8.7*	2	1	0
O=C(NCc1ccccc1Br)c1cccc2c1C(=O)c1ccc(N3CCC(Cc4ccccc4)CC3)cc1S2(=O)=O	0	2	0	.	15	8
CC(C)c1nc(C(=O)N2CCc3c([nH]c4ccccc34)C2c2ccccn2)cs1 (stereo not drawn)	4	2	9.0*	-2	.	4
CC(=O)Nc1cccc(C(=O)OCc2ccc(C(=O)Oc3ccc(Cl)cc3)cc2)c1	8	12	13*	12	2	2
Cc1cc(C)c(S(=O)(=O)Nc2ccccn2)c(C)c1	10	0	1	.	-4	-18
Cc1ccc2nc(-c3ccc(NC(=O)CSc4ccccc4)cc3)[nH]c2c1	10	4	9.0*	-3	-1	2
O=C(CN(CCc1ccccc1)S(=O)(=O)c1ccc(Br)cc1)N/N=C/c1ccc2c(c1)OCO2	12	26	8.5*	-2	2	-8
Cc1cc(Oc2ccc(Br)cc2)nc(SCC(=O)c2ccccc2)n1	5	11	8.6*	-3	-19	2
O=C(COC(=O)[C@H](Cc1ccccc1)NC(=O)c1ccco1)Nc1ccccc1	13	5	-2	.	-3	-8
CCOC(=O)c1ccc(N/C=C\C(=O)c2cccc(OC)c2)cc1	-6	5	9.4*	-4	-5	-6
CCOc1ccc(-c2[nH]ncc2-c2ccc(OC)c(OC)c2)c(O)c1	-11	2	-1	-7	13	1

Screening results deposited in PubChem by several laboratories.
